Measurements: ChEMBL document CHEMBL1944571, “A bright approach to the immunoproteasome: development of LMP2/β1i-specific imaging probes” (Bioorg Med Chem, 2012)
Calls of active or inactive are those of the source. The calls are words filed in the database; no cut-off is given here.

Tests used:
[1] = molecular target: T1, Proteasome subunit beta type-9 (Homo sapiens) (UniProt P28065); assay: Binding affinity to LMP2/beta1i in human PC3 cells after 4 hrs using typhoon imaging by gel fluorescence assay; type: cell-based; details: PC-3
T1 sequence (whole entry): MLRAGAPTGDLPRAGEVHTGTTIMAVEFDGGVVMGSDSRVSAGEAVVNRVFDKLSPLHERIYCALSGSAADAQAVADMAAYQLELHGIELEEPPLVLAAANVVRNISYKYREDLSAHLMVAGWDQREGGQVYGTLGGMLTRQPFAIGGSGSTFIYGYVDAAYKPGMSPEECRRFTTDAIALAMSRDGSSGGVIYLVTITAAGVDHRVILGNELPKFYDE
Summary of the method: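 PC-3 cells were treated with probe or DMSO vehicle for 4 h, with an epoxomicin control. Cells were washed in HBSS and lysed on ice for 1 h in NP-40/Triton X-100 buffer with protease inhibitors. Equal protein was run on 12% SDS-PAGE after denaturing at 100°C, and gels were scanned for fluorescence (λex 635 nm, λem 665 nm).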

[2] = molecular target: T1, Proteasome subunit beta type-9 (Homo sapiens); assay: Binding affinity to LMP2/beta1i in human PC3 cells at 30 uM after 4 hrs by gel-fluorescence assay in presence of UK101-Lys-Cbz treated 1.5 hrs before compound treatment; type: cell-based; details: PC-3
Summary of the method: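 PC-3 cells were pretreated for 1.5 h with DMSO or 20 μM competitor, then incubated with 30 μM fluorescent probe for a further 4 h. Lysates were resolved by SDS-PAGE, and gels were imaged for in-gel fluorescence (λex 635 nm, λem 665 nm).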

[3] = molecular target: T1, Proteasome subunit beta type-9 (Homo sapiens); assay: Binding affinity to LMP2/beta1i in human PC3 cells at 30 uM after 4 hrs by gel-fluorescence assay in presence of UK101 treated 1.5 hrs before compound treatment; type: cell-based; details: PC-3
Summary of the method: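 PC-3 cells were pretreated for 1.5 h with DMSO or 1 μM competitor, then given 30 μM fluorescent probe for a further 4 h. Cells were washed, lysed, resolved by SDS-PAGE, and gels were imaged for in-gel fluorescence (λex 635 nm, λem 665 nm).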

[4] = molecular target: T1, Proteasome subunit beta type-9 (Homo sapiens); assay: Effect on LMP2/beta1i cellular distribution in human PC3 cells after 4 hrs by fluorescence microscopy analysis in presence of UK101 treated 1.5 hrs before compound treatment; type: cell-based; details: PC-3
Summary of the method: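 PC-3 cells were grown on coverslips for 24–48 h, pretreated for 1.5 h with DMSO or 5 μM competitor, then given 15 μM probe for 4 h. Cells were washed, fixed in 4% paraformaldehyde, permeabilized with 0.2% Triton, and blocked. Where indicated, cells were stained with anti-LMP2 antibody, mounted with DAPI, and imaged by fluorescence microscopy, with intensity normalized to control.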

[5] = molecular target: T1, Proteasome subunit beta type-9 (Homo sapiens); assay: Binding affinity to LMP2/beta1i in human PC3 cells at 30 uM after 4 hrs by fluorescence microscopy analysis in presence of UK101-Lys-Cbz treated 1.5 hrs before compound treatment; type: cell-based; details: PC-3
[6] = molecular target: T1, Proteasome subunit beta type-9 (Homo sapiens); assay: Binding affinity to LMP2/beta1i in human PC3 cells at 15 uM after 4 hrs by fluorescence microscopy analysis in presence of UK101 treated 1.5 hrs before compound treatment; details: PC-3
[7] = molecular target: T2, Proteasome subunit beta type-9 (Mus musculus) (UniProt P28076); assay: Binding affinity to LMP2/beta1i in mouse EL4 cells at 1 uM after 1.5 hrs by Western blotting; type: cell-based
T2 sequence (whole entry): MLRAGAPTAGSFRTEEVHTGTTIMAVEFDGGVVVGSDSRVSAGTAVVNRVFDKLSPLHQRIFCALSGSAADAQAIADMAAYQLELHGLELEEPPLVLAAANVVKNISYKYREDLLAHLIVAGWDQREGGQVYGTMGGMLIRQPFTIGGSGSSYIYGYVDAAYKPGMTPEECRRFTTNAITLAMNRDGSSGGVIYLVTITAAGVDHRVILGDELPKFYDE
Summary of the method: (§1)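 EL4 or PC-3 cells were exposed for 1.5 h to compound, DMSO vehicle, or 1 μM epoxomicin as positive control. Cells were washed in HBSS, lysed on ice for 1 h in non-denaturing NP-40/Triton buffer, and equal protein was resolved on 12% SDS-PAGE and blotted to PVDF. Blots were probed with subunit-specific antibodies and read by ECL. An upward band shift versus DMSO was scored as covalent modification.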

[8] = molecular target: T2, Proteasome subunit beta type-9 (Mus musculus); assay: Binding affinity to LMP2/beta1i in mouse EL4 cells at 5 uM after 1.5 hrs by Western blotting; type: cell-based; summary of the method: as §1
[9] = molecular target: T2, Proteasome subunit beta type-9 (Mus musculus); assay: Binding affinity to LMP2/beta1i in mouse EL4 cells at 10 uM after 1.5 hrs by Western blotting; type: cell-based; summary of the method: as §1
[10] = molecular target: T3, Proteasome subunit beta type-8 (Mus musculus) (UniProt P28063); assay: Binding affinity to LMP7/beta5i in mouse EL4 cells at 10 uM after 1.5 hrs by Western blotting; type: cell-based; summary of the method: as §1
T3 sequence (whole entry): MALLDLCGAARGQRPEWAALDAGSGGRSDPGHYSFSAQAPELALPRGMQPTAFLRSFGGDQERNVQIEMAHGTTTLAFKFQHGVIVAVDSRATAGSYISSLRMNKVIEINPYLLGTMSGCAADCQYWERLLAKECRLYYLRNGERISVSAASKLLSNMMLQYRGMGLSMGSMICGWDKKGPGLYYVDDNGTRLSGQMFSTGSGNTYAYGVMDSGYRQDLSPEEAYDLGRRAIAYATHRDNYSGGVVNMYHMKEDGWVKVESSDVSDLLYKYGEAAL

[11] = molecular target: T4, Proteasome subunit beta type-6 (Mus musculus) (UniProt Q60692); assay: Binding affinity to LMPY/beta1 in mouse EL4 cells at 10 uM after 1.5 hrs by Western blotting; type: cell-based; summary of the method: as §1
T4 sequence (whole entry): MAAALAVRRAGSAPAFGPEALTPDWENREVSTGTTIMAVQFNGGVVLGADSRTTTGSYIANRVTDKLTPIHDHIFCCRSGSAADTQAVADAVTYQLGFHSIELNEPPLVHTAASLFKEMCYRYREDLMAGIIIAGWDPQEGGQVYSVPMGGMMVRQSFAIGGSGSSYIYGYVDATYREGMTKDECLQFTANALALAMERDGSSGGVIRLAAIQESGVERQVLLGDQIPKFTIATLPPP

[12] = molecular target: T5, Proteasome subunit beta type-5 (Mus musculus) (UniProt O55234); assay: Binding affinity to LMPX/[…] in mouse EL4 cells at 10 uM after 1.5 hrs by Western blotting; type: cell-based; summary of the method: as §1
T5 sequence (whole entry): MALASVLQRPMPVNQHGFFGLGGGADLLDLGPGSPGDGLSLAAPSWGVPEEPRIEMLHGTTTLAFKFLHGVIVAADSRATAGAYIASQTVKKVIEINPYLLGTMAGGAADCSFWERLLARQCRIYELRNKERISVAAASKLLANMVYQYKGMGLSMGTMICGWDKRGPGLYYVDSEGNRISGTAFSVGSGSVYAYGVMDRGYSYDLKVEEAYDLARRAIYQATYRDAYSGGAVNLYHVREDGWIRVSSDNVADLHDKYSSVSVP

[13] = molecular target: T1, Proteasome subunit beta type-9 (Homo sapiens); assay: Binding affinity to LMP2/beta1i in human PC3 cells at 10 to 80 uM after 1.5 hrs by Western blotting; type: cell-based; details: PC-3; summary of the method: as §1
[14] = molecular target: T6, Proteasome Macropain subunit MB1 (Homo sapiens) (UniProt P28074); assay: Binding affinity to LMPX/[…] in human PC3 cells at 10 to 20 uM after 1.5 hrs by Western blotting; type: cell-based; details: PC-3; summary of the method: as §1
T6 sequence (whole entry): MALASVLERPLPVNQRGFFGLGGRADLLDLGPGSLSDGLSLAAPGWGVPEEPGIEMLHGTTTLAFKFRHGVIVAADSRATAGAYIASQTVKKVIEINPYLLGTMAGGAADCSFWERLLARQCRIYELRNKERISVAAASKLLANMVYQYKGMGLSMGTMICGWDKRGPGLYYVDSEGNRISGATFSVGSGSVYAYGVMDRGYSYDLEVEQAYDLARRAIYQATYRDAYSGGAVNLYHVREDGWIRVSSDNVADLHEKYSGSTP

[15] = molecular target: T7, Proteasome subunit beta type-6 (Homo sapiens) (UniProt P28072); assay: Binding affinity to LMPY/beta1 in human PC3 cells at 10 to 20 uM after 1.5 hrs by Western blotting; type: cell-based; details: PC-3; summary of the method: as §1
T7 sequence (whole entry): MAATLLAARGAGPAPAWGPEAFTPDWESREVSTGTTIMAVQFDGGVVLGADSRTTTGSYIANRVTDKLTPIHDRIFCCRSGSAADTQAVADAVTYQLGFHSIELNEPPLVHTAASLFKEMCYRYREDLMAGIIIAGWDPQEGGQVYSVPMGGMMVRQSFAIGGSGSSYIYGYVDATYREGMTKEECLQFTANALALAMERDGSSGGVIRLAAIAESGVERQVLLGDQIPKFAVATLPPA

[16] = molecular target: T8, Proteasome subunit beta type-8 (Homo sapiens) (UniProt P28062); assay: Binding affinity to LMP7/beta5i in human PC3 cells at 10 to 20 uM after 1.5 hrs by Western blotting; type: cell-based; details: PC-3; summary of the method: as §1
T8 sequence (whole entry): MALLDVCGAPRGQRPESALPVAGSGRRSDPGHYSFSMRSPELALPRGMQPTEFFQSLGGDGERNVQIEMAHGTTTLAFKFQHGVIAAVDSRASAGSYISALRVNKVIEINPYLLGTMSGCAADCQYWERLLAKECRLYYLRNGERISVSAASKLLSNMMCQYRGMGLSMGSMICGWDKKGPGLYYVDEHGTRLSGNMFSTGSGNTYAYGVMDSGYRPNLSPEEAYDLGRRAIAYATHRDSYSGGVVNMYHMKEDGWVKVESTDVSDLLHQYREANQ

Row | Activity [1] | Activity [2] | Activity [3] | Activity [4] | Activity [5] | Activity [6] | Activity [7] | Activity [8] | Activity [9] | Activity [10] | Activity [11] | Activity [12] | Activity [13] | Activity [14] | Activity [15] | Activity [16] | SMILES
1 | Active | inactive | inactive | inactive | inactive | inactive | – | – | – | – | – | – | – | – | – | – | CCCCCCC(=O)N[C@@H](CCCCNC(=O)CCCCCNC(=O)COc1ccc(/C=C/c2ccc3n2[B-](F)(F)[N+]2=C(c4ccc[nH]4)C=CC2=C3)cc1)C(=O)N[C@@H](CC(C)C)C(=O)[C@@]1(CO[Si](C)(C)C(C)(C)C)CO1
2 | – | – | – | – | – | – | inactive | Active | Active | inactive | inactive | inactive | Active | inactive | inactive | inactive | CCCCCCC(=O)N[C@@H](CCCCNC(=O)OCc1ccccc1)C(=O)N[C@@H](CC(C)C)C(=O)[C@@]1(CO[Si](C)(C)C(C)(C)C)CO1
